Measured values: ChEMBL document CHEMBL1122833, “Potential antitumor agents. 44. Synthesis and antitumor activity of new classes of diacridines: importance of linker chain rigidity for DNA binding kinetics and biological activity” (J Med Chem, 1985)

Tests used:
L1210 = assay: In vitro inhibitory dose that reduces L1210 cell line by 50% when added for a period of 70h; type: functional; details: Mus musculus, L1210, 70 h; read-out: ID50 (the source's name)
How it was run: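 L1210 cultures were exposed to drug for 70 h, and cells were then counted. IC50 is the drug concentration (nM) that reduces cell numbers to 50% of untreated controls.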

[1] = Lipophilicity (Rm); type: physicochemical; details: chromatographic, drug cations at pH 1-2
P388 [2] = assay: (§1) The % increase in lifespan of treated animals over that of control group of animals injected with tumor alone; type: functional, Mus musculus
P388 [3] = assay: (§2) Highest nontoxic optimal dose administered intraperitoneally after inoculation of P388 leukemia cells; type: functional, Mus musculus
How it was run: (§3)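 Mice were inoculated with 10^6 P388 leukemia cells. Drug was given intraperitoneally in 30% v/v EtOH/water on days 1, 5 and 9 after inoculation. OD is the highest nontoxic dose in mg/kg per day.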

P388 [4] = assay: as §2; type: functional, Mus musculus; how it was run: as §3; remark: listed apart in the source
[5] = Chromatographic measure of drug lipophilicity determined for drug cations was evaluated; type: physicochemical
P388 [6] = assay: as §1; type: functional, Mus musculus; remark: listed apart in the source

Row | SMILES | IC50 (L1210) [nM] | Rm [1] | ILS (P388 [2]) [%] | OD (P388 [3]) [mg/kg] | OD (P388 [4]) [mg/kg] | Rm [5] | ILS (P388 [6]) [%]
1 | c1ccc2c(NCCN3CCN(CCNc4c5ccccc5nc5ccccc45)CC3)c3ccccc3nc2c1 | 78 | -0.77 | <20 | 3 |  |  | 
2 | Cn1nc(C(=O)NCCNc2c3ccccc3nc3ccccc23)cc1C(=O)NCCNc1c2ccccc2nc2ccccc12 | 13 | -0.3 | 46 | 20 |  |  | 
3 | c1ccc2c(NCCCCCCCNc3c4ccccc4nc4ccccc34)c3ccccc3nc2c1 | 50 | 0.21 | <20 | 8.9 |  |  | 
4 | c1ccc2c(NCCCNCCNCCCNc3c4ccccc4nc4ccccc34)c3ccccc3nc2c1 | 560 | -0.86 | <20 | 10 |  |  | 
5 | c1ccc2c(NCCNCCNCCNc3c4ccccc4nc4ccccc34)c3ccccc3nc2c1 | 2900 | -0.9 | <20 | 10 |  |  | 
6 | c1ccc2c(NCCCCCCCCCCNc3c4ccccc4nc4ccccc34)c3ccccc3nc2c1 | 280 | 0.45 | <20 | 5.9 |  |  | 
7 | O=C(CCNc1c2ccccc2nc2ccccc12)NCCCNc1c2ccccc2nc2ccccc12 | > 3500 | -0.28 | <20 | 15 |  |  | 
8 | c1ccc2c(NCCCCNc3c4ccccc4nc4ccccc34)c3ccccc3nc2c1 | 10800 | -0.21 | <20 | 30 |  |  | 
9 | O=C(CNc1c2ccccc2nc2ccccc12)NCCNc1c2ccccc2nc2ccccc12 | > 4000 | -0.41 | <20 | 50 |  |  | 
10 | c1ccc2c(NCCCCCCCCCNc3c4ccccc4nc4ccccc34)c3ccccc3nc2c1 | 160 | 0.4 | <20 | 5.9 |  |  | 
11 | O=C(CCCNc1c2ccccc2nc2ccccc12)NCCCNc1c2ccccc2nc2ccccc12 | > 3500 | -0.12 | <20 | 50 |  |  | 
12 | c1ccc2c(NCCCCCCNc3c4ccccc4nc4ccccc34)c3ccccc3nc2c1 | 110 | 0.15 | <20 | 13.3 |  |  | 
13 | c1ccc2c(NCCCCCNc3c4ccccc4nc4ccccc34)c3ccccc3nc2c1 | 3700 | 0.02 | <20 | 20 |  |  | 
14 | Nc1c2ccccc2nc2ccccc12 [AMINACRINE] | 1900 | -0.08 | <20 | 20 |  |  | 
15 | Cn1nc(C(=O)NCCCCNc2c3ccccc3nc3ccccc23)cc1C(=O)NCCCCNc1c2ccccc2nc2ccccc12 | 24 | 0.11 | 26 | 8.9 |  |  | 
16 | c1ccc2c(NCCCN3CCN(CCCNc4c5ccccc5nc5ccccc45)CC3)c3ccccc3nc2c1 |  | -0.72 | <20 | 3 | 3 | -0.72 | <20
17 | Cn1nc(C(=O)NCCCNc2c3ccccc3nc3ccccc23)cc1C(=O)NCCCNc1c2ccccc2nc2ccccc12 | 55 | 0 | 65 | 20 |  |  | 
18 | c1ccc2c(NCCCCNCCCNc3c4ccccc4nc4ccccc34)c3ccccc3nc2c1 | 29 | -0.39 | <20 | 10 |  |  | 
19 | c1ccc2c(NCCCNCCCNc3c4ccccc4nc4ccccc34)c3ccccc3nc2c1 | 480 | -0.53 | <20 | 5 |  |  | 
20 | O=C(CCNc1c2ccccc2nc2ccccc12)NCCNc1c2ccccc2nc2ccccc12 | > 3500 | -0.43 | <20 | 50 |  |  | 
21 | O=C(CCCNc1c2ccccc2nc2ccccc12)NCCNc1c2ccccc2nc2ccccc12 | > 3500 | -0.19 | <20 | 50 |  |  | 
22 | CN(CCCNc1c2ccccc2nc2ccccc12)CCCNc1c2ccccc2nc2ccccc12 | 780 | -0.65 | <20 | 10 |  |  | 
23 | c1ccc2c(NCCCCCCCCNc3c4ccccc4nc4ccccc34)c3ccccc3nc2c1 | 170 | 0.28 | <20 | 8.9 |  |  | 
24 | O=C(CNc1c2ccccc2nc2ccccc12)NCCCNc1c2ccccc2nc2ccccc12 | > 3500 | -0.24 | <20 | 50 |  |  | 
